Assay results from PubChem BioAssay AID504409 (Broad Institute, 2011).
Records with an inconclusive call do not appear. Activity calls are given as the source filed them.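 How the source made its calls: active means fitted curve reaches caspase activation of 10% of the positive control signal in every replicate test; inconclusive means tests disagree, or a test had a flat mid-level or poor fit; inactive means every replicate test called inactive.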

Key:
[1] = caspase activation in Flag-A1-IRES-BIM MEFs, dose response, orthogonal assay for A1 inhibitor project, cell-based, Flag-A1-IRES-BIM MEF, luminescence, dry powder, set 3 (AID 504409); details: MEF Flag-A1-IRES-BIM, caspase-Glo luminescence, 3 h; at 35 µM (top of the series)
Method in brief: (§1)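 Test system – mouse embryonic fibroblasts primed with alternate Flag-A1-IRES-BIM construct · Amount – 2500 cells/well · Buffer or medium – RPMI-1640, 10% heat-inactivated FBS · Times – 3 h exposure (37 °C, 5% CO2), 1 h room-temperature detection · Signal – luminescence with CaspaseGlo reagent diluted 1:1 in 50 mM HEPES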

[2] = system: MEF Flag-A1-IRES-BIM, caspase-Glo luminescence, 3 h; experiment: as above
Method in brief: as §1

| SMILES | caspase activation [1] | AC10 [2] [µM] |
| --- | --- | --- |
| COc1ccc(N2CCN(c3nc(NCCc4ccc(OC)c(OC)c4)nc(N4CCOCC4)n3)CC2)cc1 | 0.186% (inactive) |  |
| COc1ccc(CCNc2nc(N3CCCC3)nc(N3CCCC3)n2)cc1OC | -0.336% (inactive) |  |
| O=c1[nH]c2ccccc2c(Cl)c1[N+](=O)[O-] |  | 3.38 |
| CCn1c(=O)c([N+](=O)[O-])c(Sc2ccc(C)cc2)c2ccccc21 | 1.63% (inactive) |  |
| COc1ccc(CCNc2nc(N3CCOCC3)nc(N3CCOCC3)n2)cc1OC | 0.077% (inactive) |  |
| COCCn1c(=O)c([N+](=O)[O-])c(Sc2ccc(C)cc2)c2ccccc21 |  | 15.5 |
| O=C(COc1ccc(Cl)cc1Cl)NNc1nc(N2CCOCC2)nc(N2CCOCC2)n1 | -1.06% (inactive) |  |
| Cn1c(=O)c([N+](=O)[O-])c(Cl)c2ccccc21 |  | 1.84 |
| CCn1c(=O)c(Sc2ccc(C)cc2)c(Sc2ccc(C)cc2)c2ccccc21 | 2.86% (inactive) |  |
| CC1(C)CCC(c2ccc(Cl)cc2)=C(CN2CCN(c3ccc(C(=O)NS(=O)(=O)c4ccc(N[C@H](CCN5CCOCC5)CSc5ccccc5)c(S(=O)(=O)C(F)(F)F)c4)cc3)CC2)C1 |  | 0.689 |
| COc1nc2ccccc2c(Sc2ccc(C)cc2)c1[N+](=O)[O-] | 2.16% (inactive) |  |
| COc1c([N+](=O)[O-])c(=O)n(C)c2ccccc12 | 1.51% (inactive) |  |
| Cn1c(=O)c([N+](=O)[O-])c(Sc2ccccn2)c2ccccc21 |  | 3 |
| COCCn1c(=O)c(Sc2ccc(C)cc2)c(Sc2ccc(C)cc2)c2ccccc21 | -0.209% (inactive) |  |
| O=c1[nH]c2ccccc2c(O)c1[N+](=O)[O-] | 0.941% (inactive) |  |
| Cc1ccc(Sc2c(Sc3ccc(C)cc3)c3ccccc3n(C)c2=O)cc1 | -0.308% (inactive) |  |
| Cn1c(=O)c([N+](=O)[O-])c(S(C)(=O)=O)c2ccccc21 |  | 3.06 |
| C/C(=N\Nc1nc(N2CCCCC2)nc(N2CCCCC2)n1)c1ccc(F)cc1 | 0.551% (inactive) |  |
| CCn1c(=O)c([N+](=O)[O-])c(Cl)c2ccccc21 |  | 1.49 |
| Cn1c(=O)c(Sc2ccccn2)c(Sc2ccccn2)c2ccccc21 | 1.87% (inactive) |  |
| Cc1ccc(Sc2c(Sc3ccc(C)cc3)c3ccccc3n(Cc3ccccc3)c2=O)cc1 | -0.908% (inactive) |  |
| COCCn1c(=O)c([N+](=O)[O-])c(Cl)c2ccccc21 |  | 1.46 |
| Cc1ccc(S(=O)(=O)c2c([N+](=O)[O-])c(=O)n(C)c3ccccc23)cc1 |  | 4.11 |
